Results reported in ChEMBL document CHEMBL4680131, “Fangchinoline derivatives induce cell cycle arrest and apoptosis in human leukemia cell lines via suppression of the PI3K/AKT and MAPK signaling pathway” (Eur J Med Chem, 2020).
Activity calls are given as the source filed them. No cut-off for these calls is given here.

Tests used:
HEL [1] = test: Cytotoxicity against human HEL cells assessed as reduction in cell viability incubated for 48 hrs by MTT assay; assay type: functional, cell-based
Procedure, shortened: (§1)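 MTT viability after 48 h exposure. Cells (1×10^4/well) were allowed 24 h at 37 °C before dosing. Leukemia lines were grown in RPMI and breast lines in high-glucose DMEM, each with 5% FBS under 5% CO2. MTT was added for 4 h, formazan dissolved in DMSO, and absorbance read at 490 nm. Triplicate wells; values averaged over at least 3 independent experiments.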

K562 = test: Cytotoxicity against human K562 cells assessed as reduction in cell viability incubated for 48 hrs by MTT assay; assay type: functional, cell-based; details: K562, 48 h; procedure, shortened: as §1
MDA-MB-231 [2] = test: Cytotoxicity against human MDA-MB-231 cells assessed as reduction in cell viability incubated for 48 hrs by MTT assay; assay type: functional, cell-based; details: MDA-MB-231, 48 h; procedure, shortened: as §1
MCF7 [3] = test: Cytotoxicity against human MCF-7 cells assessed as reduction in cell viability incubated for 48 hrs by MTT assay; assay type: functional, cell-based; details: MCF7, 48 h; procedure, shortened: as §1
HEL [4] = test: Antiproliferative activity against human HEL cells assessed as reduction in cell viability incubated for 12 to 72 hrs by MTT assay; assay type: functional, cell-based; details: dose 0.5-2 µM, time 12-72 hrs
Procedure, shortened: (§2)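 HEL cells were kept in RPMI with 5% FBS at 37 °C and 5% CO2. They were seeded at 1×10^4/well and given 24 h before dosing. Exposure ran 12, 24, 36, 48 or 72 h, then MTT was added for 4 h, formazan dissolved in DMSO, and absorbance read at 490 nm. Triplicate wells, repeated at least three times.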

HEL [5] = test: Antiproliferative activity against human HEL cells assessed as reduction in cell viability at 0.5 to 2 uM by MTT assay; assay type: functional, cell-based; details: dose 0.5-2 µM, time 12.0 hrs, TDE = time-dependent effect; procedure, shortened: as §2
HEL [6] = test: Induction of cell cycle arrest in human HEL cells assessed as accumulation of cells at G0/G1 phase measured after 1 hrs by flow cytometry; assay type: functional, cell-based
Procedure, shortened: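 HEL cells (2×10^5/well) were given DMSO or compound, then fixed in ice-cold 70% ethanol at 4 °C overnight and washed in PBS. Cells were stained 1 h at 37 °C in the dark with PBS containing 50 µg/mL PI and 100 µg/mL RNase. DNA content was analyzed by flow cytometry.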

HEL [7] = test: Induction of cell cycle arrest in human HEL cells assessed as down regulation of cMyc incubated for 1 hr by Western blot analysis; assay type: functional, cell-based
Procedure, shortened: (§3)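 HEL cells were lysed in RIPA after compound or DMSO treatment. Lysates were run on 10% SDS-PAGE, transferred to PVDF and blocked in 5% BSA for 1 h. Blots were probed overnight at 4 °C with antibodies to PARP, caspase-3, caspase-9, c-MYC or p21, then HRP secondary for 2 h, and detected by ECL. β-actin served as loading control.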

HEL [8] = test: Induction of cell cycle arrest in human HEL cells assessed as up regulation of p21 incubated for 1 hr by Western blot analysis; assay type: functional, cell-based; procedure, shortened: as §3
HEL [9] = test: Induction of apoptosis in human HEL cells assessed as viable cells by Annexin-V/propidium iodide staining-based flow cytometric analysis (reference value: 96.62%); assay type: functional
HEL [10] = test: Induction of apoptosis in human HEL cells assessed as early apoptotic cells by Annexin-V/propidium iodide staining-based flow cytometric analysis (reference value: 2.26%); assay type: functional
HEL [11] = test: Induction of apoptosis in human HEL cells assessed as late apoptotic cells by Annexin-V/propidium iodide staining-based flow cytometric analysis (reference value: 0.76%); assay type: functional
HEL [12] = test: Induction of apoptosis in human HEL cells assessed as necrotic cells by Annexin-V/propidium iodide staining-based flow cytometric analysis (reference value: 0.34%); assay type: functional
HEL [13] = test: Induction of apoptosis in human HEL cells assessed as increase in PARP cleavage by Western blot analysis; assay type: functional, cell-based; procedure, shortened: as §3
HEL [14] = test: Induction of apoptosis in human HEL cells assessed as increase in caspase 3 cleavage by Western blot analysis; assay type: functional, cell-based; procedure, shortened: as §3
HEL [15] = test: Induction of apoptosis in human HEL cells assessed as increase in caspase 9 cleavage by Western blot analysis; assay type: functional, cell-based; procedure, shortened: as §3
HEL [16] = test: Inhibition of Akt in human HEL cells assessed as PI3K/AKT phosphorylation at 2.5 uM after 8 hrs by Western blot analysis; assay type: cell-based
Procedure, shortened: (§4)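 HEL cells were treated with 2.5 µM for 8 h, with DMSO as control. RIPA lysates were run on 10% SDS-PAGE and transferred to PVDF. Blots were blocked in 5% BSA, incubated overnight at 4 °C with antibodies to total and phospho Akt, ERK and JNK, then HRP secondary, and detected by ECL. Bands were normalized to β-actin; means ± SD of triplicates in three independent runs; t-test.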

HEL [17] = test: Inhibition of ERK phosphorylation in human HEL cells at 2.5 uM after 8 hrs by Western blot analysis; assay type: cell-based; procedure, shortened: as §4
[18] = Inhibition of AKT (unknown origin) by ELISA assay; design: species or system Homo sapiens
Procedure, shortened: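 Akt kinase activity kit run per the manufacturer's protocol. Akt source was lysate of compound-treated human leukemia HEL cells, purified on a Mono Q anion-exchange column before the kinase measurement. HEL cells were grown in RPMI with 5% FBS at 37 °C and 5% CO2. The value is reported as an IC50.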

HEL [19] = test: Potency index, ratio of fangchinoline IC50 to test compound IC50 for human HEL cells; assay type: functional
MDA-MB-231 [20] = test: Potency index, ratio of fangchinoline IC50 to test compound IC50 for human MDA-MB-231 cells; assay type: functional
MCF7 [21] = test: Potency index, ratio of fangchinoline IC50 to test compound IC50 for human MCF-7 cells; assay type: functional
HEL [22] = test: Potency index, ratio of vincristine IC50 to test compound IC50 for human HEL cells; assay type: functional
MDA-MB-231 [23] = test: Potency index, ratio of vincristine IC50 to test compound IC50 for human MDA-MB-231 cells; assay type: functional
MCF7 [24] = test: Potency index, ratio of vincristine IC50 to test compound IC50 for human MCF-7 cells; assay type: functional
HEL [25] = test: Induction of apoptosis in human HEL cells assessed as increase in JNK phosphorylation at 2.5 uM after 8 hrs by Western blot analysis; assay type: functional, cell-based; procedure, shortened: as §4

With COc1ccc2cc1Oc1ccc(cc1)C[C@H]1c3cc(c(OC)cc3CCN1C)Oc1c(OC(=O)C3CCCS3)c(OC)cc3c1[C@H](C2)N(C)CC3 (stereo partly specified) the IC50 (HEL [1]) was 1520 nM, the IC50 (K562) was 1530 nM and the IC50 (MDA-MB-231 [2]) was 1600 nM. The IC50 (MCF7 [3]) was 4010 nM, the Activity (HEL [4]) was “Dose-dependent effect” and the Activity (HEL [5]) was “Tde”. For the same compound, the Activity (HEL [6]) was “Active”, the Activity (HEL [7]) was “Active” and the Activity (HEL [8]) was “Active”. It also gave an Activity (HEL [9]) of 48.12%, an Activity (HEL [10]) of 19.97% and an Activity (HEL [11]) of 27.92%. For the same compound, the Activity (HEL [12]) was 3.38%, the Activity (HEL [13]) was “Active” and the Activity (HEL [14]) was “Active”. For the same compound, the Activity (HEL [15]) was “Active”, the inhibition (HEL [16]) was “Active” and the inhibition (HEL [17]) was “Active”. For the same compound, the IC50 [18] was 550 nM, the “Ratio IC50” value (HEL [19]) was 15 and the “Ratio IC50” value (MDA-MB-231 [20]) was 36. The “Ratio IC50” value (MCF7 [21]) was 9, the “Ratio IC50” value (HEL [22]) was 10 and the “Ratio IC50” value (MDA-MB-231 [23]) was 10. The “Ratio IC50” value (MCF7 [24]) was 10 and the Activity (HEL [25]) was “Active”.
